# According to ChEMBL document CHEMBL3351655, “Scaffold decoration at positions 5 and 8 of 1,2,4-triazolo[1,5-c]pyrimidines to explore the antagonist profiling on adenosine receptors: a preliminary structure-activity relationship study” (J Med Chem, 2014):
# What was measured:
# Adenosine receptor A1 = molecular target: T1, Adenosine receptor A1 (Homo sapiens, UniProt P30542); experiment: Displacement of [3H]CCPA from human adenosine A1 receptor expressed in CHO cells; type: cell-based
# T1 sequence (P30542 whole entry): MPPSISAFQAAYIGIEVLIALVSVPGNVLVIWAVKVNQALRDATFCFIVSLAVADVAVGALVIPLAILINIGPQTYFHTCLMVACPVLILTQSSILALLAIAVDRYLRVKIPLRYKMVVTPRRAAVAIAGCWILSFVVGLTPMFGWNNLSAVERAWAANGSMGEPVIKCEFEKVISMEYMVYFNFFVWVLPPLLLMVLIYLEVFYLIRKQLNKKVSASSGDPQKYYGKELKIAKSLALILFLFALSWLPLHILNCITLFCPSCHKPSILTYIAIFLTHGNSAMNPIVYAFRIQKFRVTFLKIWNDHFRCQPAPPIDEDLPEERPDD
# How it was run: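 Stably transfected CHO cells were homogenised and spun at 1000g to remove nuclei and fragments. Membranes were then pelleted at 100 000g, resuspended in binding buffer, frozen in liquid nitrogen and stored. Radioligand was [³H]CCPA, with nonspecific binding defined by 1 mM theophylline.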
# [1] = molecular target: Adenosine receptors; A1 & A3 (Homo sapiens) (UniProt P30542+P0DMS8); experiment: Selectivity ratio of Ki for human adenosine A1 receptor expressed in CHO cells to Ki for human adenosine A3 receptor expressed in CHO cells; type: cell-based
# CHO [2] = experiment: Selectivity ratio of Ki for human adenosine A2A receptor expressed in CHO cells to Ki for human adenosine A3 receptor expressed in CHO cells; type: cell-based
# Adenosine receptor A3 = molecular target: T2, Adenosine receptor A3 (Homo sapiens, UniProt P0DMS8); experiment: Displacement of [3H]NECA from human adenosine A3 receptor expressed in CHO cells; type: cell-based
# T2 sequence (P0DMS8 whole entry): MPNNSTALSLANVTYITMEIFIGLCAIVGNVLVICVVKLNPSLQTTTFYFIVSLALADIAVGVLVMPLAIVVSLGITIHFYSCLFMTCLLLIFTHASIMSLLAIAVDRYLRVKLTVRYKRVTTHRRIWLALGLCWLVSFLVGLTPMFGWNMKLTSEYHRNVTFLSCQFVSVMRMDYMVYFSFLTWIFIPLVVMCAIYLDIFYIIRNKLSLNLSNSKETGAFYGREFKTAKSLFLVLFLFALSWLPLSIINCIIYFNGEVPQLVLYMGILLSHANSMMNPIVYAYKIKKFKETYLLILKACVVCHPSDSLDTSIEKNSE
# How it was run: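 Radioligand [³H]NECA was used on membranes from stably transfected CHO cells, prepared by a 1000g clearing spin then pelleting at 100 000g. Pellets were resuspended in binding buffer, frozen in liquid nitrogen and stored. Nonspecific binding was defined with 100 μM R-PIA.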
# Adenosine receptor A2a = Adenosine receptor A2a (Homo sapiens, UniProt P29274); experiment: Displacement of [3H]NECA from human adenosine A2A receptor expressed in CHO cells; type: cell-based
# CHO [3] = experiment: Selectivity ratio of Ki for human adenosine A1 receptor expressed in CHO cells to Ki for human adenosine A2A receptor expressed in CHO cells; type: cell-based
# Adenosine receptor A2b = molecular target: T3, Adenosine receptor A2b (Homo sapiens, UniProt P29275); experiment: Antagonist activity at human adenosine A2B receptor expressed in CHO cells assessed as inhibition of NECA-stimulated adenylyl cyclase activity; type: functional, cell-based
# T3 sequence (P29275 whole entry): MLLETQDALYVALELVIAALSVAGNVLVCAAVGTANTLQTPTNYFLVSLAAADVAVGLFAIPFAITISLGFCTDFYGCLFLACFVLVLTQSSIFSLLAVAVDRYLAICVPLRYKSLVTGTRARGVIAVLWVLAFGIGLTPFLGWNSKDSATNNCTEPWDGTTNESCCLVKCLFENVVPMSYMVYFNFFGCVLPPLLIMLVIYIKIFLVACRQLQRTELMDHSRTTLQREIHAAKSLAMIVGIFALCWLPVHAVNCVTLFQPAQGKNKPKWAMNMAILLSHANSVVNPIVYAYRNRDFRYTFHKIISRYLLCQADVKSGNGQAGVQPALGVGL
# How it was run: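 Membranes from stably transfected CHO cells, made with a single high-speed centrifugation of the homogenate. Incubated 20 min with about 150 000 cpm [α-³²P]ATP, in a mixture without EGTA and NaCl. IC50 for concentration-dependent inhibition of NECA-stimulated adenylyl cyclase was fitted with the Hill equation and converted to Ki by Cheng–Prusoff.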
# Sequence of Adenosine receptor A2a (P29274 whole entry): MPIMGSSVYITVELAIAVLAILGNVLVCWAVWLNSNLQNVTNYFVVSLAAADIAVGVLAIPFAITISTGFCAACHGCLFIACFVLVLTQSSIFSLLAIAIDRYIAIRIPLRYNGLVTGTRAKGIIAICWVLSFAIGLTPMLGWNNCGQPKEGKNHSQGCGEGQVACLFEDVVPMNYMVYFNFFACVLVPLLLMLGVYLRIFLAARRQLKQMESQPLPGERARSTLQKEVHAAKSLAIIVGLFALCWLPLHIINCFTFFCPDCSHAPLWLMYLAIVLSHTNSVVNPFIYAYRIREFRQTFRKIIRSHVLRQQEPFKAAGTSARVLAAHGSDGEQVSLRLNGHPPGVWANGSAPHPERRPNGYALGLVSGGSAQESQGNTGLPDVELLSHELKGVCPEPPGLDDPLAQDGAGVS
SMILES,Ki (Adenosine receptor A1),Ratio Ki [1],Ki (Adenosine receptor A3),Ki (Adenosine receptor A2a),Ki (Adenosine receptor A2b),Ratio Ki (CHO [2]),Ratio Ki (CHO [3])
O=C(Nc1ccccc1)Nc1ncc(C(=O)NCCc2ccccc2)c2nc(-c3ccco3)nn12,365 nM,0.27,1350 nM,51.4 nM,> 30000 nM,0.04,7.1
CCCCC(CC)CNc1ncc(C(=O)O)c2nc(-c3ccco3)nn12 (centres undefined),1780 nM,0.11,16400 nM,33800 nM,> 10000 nM,2.06,0.05
CCOC(=O)c1cnc(NC(=O)Nc2ccccc2)n2nc(-c3ccco3)nc12,322 nM,0.9,357 nM,4.82 nM,1900 nM,0.01,66.8
CCOC(=O)c1cnc(NOC)n2nc(-c3ccco3)nc12,6510 nM,5.47,1190 nM,210 nM,> 10000 nM,0.18,31
O=C(O)c1cnc(NCc2ccccc2)n2nc(-c3ccco3)nc12,5090 nM,2.28,2230 nM,3660 nM,> 10000 nM,1.64,1.39
O=C(O)c1cnc(NCc2ccc(F)cc2)n2nc(-c3ccco3)nc12,> 100000 nM,> 7.14,14000 nM,6390 nM,> 30000 nM,0.46,> 15.6
CC(C)Nc1ncc(C(=O)O)c2nc(-c3ccco3)nn12,4490 nM,0.26,17500 nM,7660 nM,> 10000 nM,0.44,0.59
CCOC(=O)c1cnc(NCc2ccc(-c3ccccc3)cc2)n2nc(-c3ccco3)nc12,890 nM,1.02,875 nM,187 nM,> 30000 nM,0.21,4.76
O=C(O)c1cnc(NCc2ccc(Cl)cc2)n2nc(-c3ccco3)nc12,> 100000 nM,> 8.62,11600 nM,> 100000 nM,> 30000 nM,> 8.62,–
CCOC(=O)c1cnc(NCc2ccccc2)n2nc(-c3ccco3)nc12,940 nM,94,10 nM,32 nM,2510 nM,3.2,29.4
O=C(O)c1cnc(NC(c2ccccc2)c2ccccc2)n2nc(-c3ccco3)nc12,2450 nM,1.18,2070 nM,> 100000 nM,> 30000 nM,> 48,< 0.02
CCOC(=O)c1cnc(NN2CCOCC2)n2nc(-c3ccco3)nc12,> 100000 nM,–,> 30000 nM,> 100000 nM,> 10000 nM,–,–
CCOC(=O)c1cnc(SC)n2nc(-c3ccco3)nc12,5720 nM,2.17,2640 nM,9500 nM,> 30000 nM,3.6,0.6
CCOC(=O)c1cnc(NCc2ccc(C)cc2)n2nc(-c3ccco3)nc12,1340 nM,23.9,56.1 nM,122 nM,10000 nM,2.17,11
CCOC(=O)c1cnc(NC(=O)Cc2ccccc2)n2nc(-c3ccco3)nc12,> 100000 nM,> 38.6,2590 nM,42700 nM,> 30000 nM,16.5,> 2.34
CCCCCNc1ncc(C(=O)OCC)c2nc(-c3ccco3)nn12,613 nM,54.2,11.3 nM,50.1 nM,> 10000 nM,4.43,12.2
CNC(=O)c1cnc(NC(=O)Nc2ccccc2)n2nc(-c3ccco3)nc12,126 nM,0.17,730 nM,5.76 nM,1180 nM,0.01,21.9
CCOC(=O)c1cnc(N2CCOCC2)n2nc(-c3ccco3)nc12,> 100000 nM,> 11.5,8700 nM,17600 nM,> 10000 nM,2.02,> 5.68
CCOC(=O)c1cnc(NCc2ccc(C(F)(F)F)cc2)n2nc(-c3ccco3)nc12,1590 nM,4.92,323 nM,209 nM,2040 nM,0.65,7.61
CNc1ncc(C(=O)O)c2nc(-c3ccco3)nn12,> 100000 nM,> 6.29,15900 nM,> 100000 nM,> 10000 nM,> 6.29,–

# The next lines start with results.
Ki (Adenosine receptor A1),Ratio Ki [1],Ki (Adenosine receptor A3),Ki (Adenosine receptor A2a),Ki (Adenosine receptor A2b),SMILES,Ratio Ki (CHO [2]),Ratio Ki (CHO [3])
3790 nM,0.21,17700 nM,37300 nM,> 10000 nM,O=C(O)c1cnc(NC2CCCC2)n2nc(-c3ccco3)nc12,2.11,0.1
57.1 nM,0.41,140 nM,11.1 nM,5320 nM,Nc1ncc(C(=O)NCCc2ccccc2)c2nc(-c3ccco3)nn12,0.08,5.14
> 100000 nM,> 1.68,59400 nM,24700 nM,> 30000 nM,O=C(Nc1ncc(C(=O)O)c2nc(-c3ccco3)nn12)NC1CCCCC1,0.42,> 4.05
75.2 nM,6.42,11.7 nM,28.9 nM,> 3000 nM,CCOC(=O)c1cnc(NC2CCC2)n2nc(-c3ccco3)nc12,2.47,2.6
45.6 nM,1.87,24.4 nM,44.4 nM,7150 nM,CCOC(=O)c1cnc(NCC(C)C)n2nc(-c3ccco3)nc12,1.82,1.03
8860 nM,5,1770 nM,8180 nM,> 10000 nM,CCOC(=O)c1cnc(N2CCCCC2)n2nc(-c3ccco3)nc12,4.62,1.08
932 nM,20.1,46.3 nM,39.3 nM,1970 nM,CCOC(=O)c1cnc(NCc2ccc(F)cc2)n2nc(-c3ccco3)nc12,0.85,23.7
162 nM,49.1,3.3 nM,50.3 nM,3060 nM,CCNc1ncc(C(=O)OCC)c2nc(-c3ccco3)nn12,15.2,3.22
2740 nM,0.17,15800 nM,33900 nM,> 10000 nM,O=C(O)c1cnc(NCC2CCCCC2)n2nc(-c3ccco3)nc12,2.14,0.08
385 nM,4.39,87.7 nM,65.2 nM,> 30000 nM,COc1ccc(CNc2ncc(C(=O)NCCc3ccccc3)c3nc(-c4ccco4)nn23)cc1OC,0.74,5.9
1110 nM,–,> 10000 nM,–,> 10000 nM,COc1ccc(CCCn2ncc3c2nc(N)n2nc(-c4ccco4)nc32)cc1,–,–
958 nM,6.02,159 nM,5320 nM,> 30000 nM,COc1ccc(CNc2ncc(C(=O)O)c3nc(-c4ccco4)nn23)cc1OC,33.4,–
